The subject of one data set is Streptomyces. Put plainly: Antimicrobial activity against Streptomyces 85E at 80 ug/disk after 30 hrs by hyphae formation inhibition assay. Type of data set: functional, organism-based.
Data set [1] concerns HEK293. Put plainly: Inhibition of TNF-alpha-induced NF-kappaB activity in HEK293 cells assessed as cell survival at 50 uM after 6 hrs by luciferase reporter gene assay. Type of data set: cell-based. Conditions: Homo sapiens. In a few lines: (§1)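 HEK293 reporter cells were tested under the NF-κB assay conditions: TNF-α activation at 2 ng/mL and 6 h exposure to compounds. Values are cytotoxic IC50 or % survival at 50 μM.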

A further data set deals with MCF7. As to the kind of experiment: Cytotoxicity against human MCF7 cells. It counts as functional, cell-based.
In data set [2] the target is Nitric oxide synthase, inducible (Homo sapiens) (UniProt P35228). As to the kind of experiment: Inhibition of iNOS (unknown origin).
Chain of Nitric oxide synthase, inducible (Homo sapiens) (P35228 whole entry): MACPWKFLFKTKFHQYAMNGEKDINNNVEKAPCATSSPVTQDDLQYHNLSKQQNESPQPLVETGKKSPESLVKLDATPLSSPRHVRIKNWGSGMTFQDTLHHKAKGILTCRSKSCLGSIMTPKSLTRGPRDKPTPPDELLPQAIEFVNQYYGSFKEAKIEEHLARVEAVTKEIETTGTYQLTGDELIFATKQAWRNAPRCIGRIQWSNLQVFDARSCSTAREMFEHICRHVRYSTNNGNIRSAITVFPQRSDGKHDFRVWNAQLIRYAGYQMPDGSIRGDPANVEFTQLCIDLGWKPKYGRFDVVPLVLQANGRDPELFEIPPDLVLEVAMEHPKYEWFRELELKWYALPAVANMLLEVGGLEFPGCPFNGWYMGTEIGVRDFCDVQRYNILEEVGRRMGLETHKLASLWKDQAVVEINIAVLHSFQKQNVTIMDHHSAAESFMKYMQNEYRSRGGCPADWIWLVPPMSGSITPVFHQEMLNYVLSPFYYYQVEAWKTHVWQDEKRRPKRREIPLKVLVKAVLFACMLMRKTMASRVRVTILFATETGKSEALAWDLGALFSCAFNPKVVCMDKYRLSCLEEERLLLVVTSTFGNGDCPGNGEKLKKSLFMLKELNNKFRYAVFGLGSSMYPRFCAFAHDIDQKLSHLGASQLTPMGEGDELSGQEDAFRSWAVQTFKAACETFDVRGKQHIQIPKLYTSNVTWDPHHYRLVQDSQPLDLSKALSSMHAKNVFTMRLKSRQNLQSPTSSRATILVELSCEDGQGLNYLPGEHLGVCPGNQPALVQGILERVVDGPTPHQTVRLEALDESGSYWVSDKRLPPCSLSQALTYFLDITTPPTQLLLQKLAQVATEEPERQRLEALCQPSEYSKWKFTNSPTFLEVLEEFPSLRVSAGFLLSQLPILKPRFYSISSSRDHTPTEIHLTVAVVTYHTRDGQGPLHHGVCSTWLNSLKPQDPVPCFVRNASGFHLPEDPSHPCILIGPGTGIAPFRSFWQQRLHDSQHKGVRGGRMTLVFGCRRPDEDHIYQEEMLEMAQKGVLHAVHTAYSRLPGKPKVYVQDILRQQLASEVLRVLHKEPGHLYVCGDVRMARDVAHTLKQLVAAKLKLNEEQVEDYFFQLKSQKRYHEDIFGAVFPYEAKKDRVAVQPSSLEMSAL
Data set [3] concerns HEK293. As to the kind of experiment: Inhibition of TNF-alpha-induced NF-kappaB activity in HEK293 cells at 50 uM after 6 hrs by luciferase reporter gene assay. It counts as cell-based. Particulars: Homo sapiens. In a few lines:
(§2)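 Stable NF-κB luciferase reporter HEK293 cells were seeded at 20×10^3 cells/well in DMEM with 10% FBS, penicillin/streptomycin and 2 mM L-glutamine, grown 48 h, then given fresh medium and compounds. Cells were activated with human recombinant TNF-α at 2 ng/mL (0.14 nM) for 6 h, washed, lysed, and read by luciferase luminescence. Values are IC50 for inhibiting TNF-induced activity, or % inhibition at 50 μM.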

For data set [4], the system named is Radical scavenging activity. Put plainly: Antioxidant activity assessed as DPPH radical scavenging activity. It counts as functional.
Data set [5] is described as follows: Inhibition of TNF-alpha-induced NF-kappaB activity in HEK293 cells after 6 hrs by luciferase reporter gene assay. It counts as cell-based. Conditions: Homo sapiens, HEK293, 6 h. An outline of the steps: as §2
The subject of data set [6] is HEK293. Put plainly: Cytotoxicity against HEK293 cells. Type of data set: cell-based. Particulars: Homo sapiens. An outline of the steps: as §1
The test system of another data set is NF-kappaB. Put plainly: Selectivity ratio of IC50 for HEK293 cells to IC50 for NF-kappaB activity in HEK293 cells. Particulars: human, read-out: Ratio IC50. It counts as ADME, cell-based. In a few lines: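 HEK293 (Panomic) cells stably carrying an NF-κB luciferase reporter, grown in DMEM with 10% FBS, penicillin/streptomycin and 2 mM L-glutamine, seeded at 20×10^3 per well, then left 48 h. Medium renewed, cells given a range of compound concentrations plus TNF-α at 2 ng/mL (0.14 nM) for 6 h. Lysates read by luciferase luminescence. Cytotoxicity IC50 run under the same conditions.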

The source made the active and inactive calls. The calls are words filed in the database; no cut-off is given here.

Regarding `C/C=C(\C)C(=O)O[C@H]1[C@H](O)[C@@H](C(=O)OC)O[C@@H]2C[C@H]3O[C@@H](n4cnc5c(N)ncnc54)[C@H](OC)[C@H]3O[C@]21O`, the outcome (in the data set on Streptomyces; in the data set with MCF7; in [4]) was inactive. In addition, the cell survival in the data set with HEK293 [1] turned out to be 59.8%. In [2], the inhibition entry was “inactive”. In the data set with HEK293 [3], this compound registered an inhibition of 83.4%. For the same compound, the IC50 in data set [5] was 500 nM; in the data set with HEK293 [6], 2300 nM.
Take `COC(=O)[C@H]1O[C@@H]2C[C@H]3O[C@@H](n4cnc5c(N)ncnc54)[C@H](OC)[C@H]3O[C@@]2(O)[C@H](O)[C@@H]1O`: the outcome (in the data set with Streptomyces; in the data set on MCF7; in [4]) was inactive. Moreover, in the data set on HEK293 [1], the cell survival came out at 53%. For the same compound, the inhibition entry in data set [2] is “inactive”. Also, in the data set on HEK293 [3], the inhibition was 92.2%. For the same compound, the IC50 in data set [5] turned out to be 3200 nM; with HEK293 [6] it was 43700 nM.
As to `Cc1ccc(S(=O)(=O)N[C@@H](Cc2ccccc2)C(=O)CCl)cc1` [TPCK], in the data set on NF-kappaB, the selectivity ratio stood at 2. The IC50 in data set [5] was 3800 nM; in the data set on HEK293 [6] it was 11100 nM.
Regarding `C/C=C(\C)C(=O)O[C@H]1[C@H](O)[C@@H](C(=O)OC)O[C@@H]2C[C@H]3O[C@@H](n4cnc5c(N)ncnc54)[C@H](O)[C@H]3O[C@]21O`, the outcome (in the data set with Streptomyces; in the data set with MCF7; in [4]) was inactive. For the same compound, the cell survival in the data set with HEK293 [1] was determined as 42.3%. Also, in [2], the inhibition entry is “inactive”. The compound also displayed an inhibition in the data set on HEK293 [3] of 92.4%. Moreover, the IC50 in data set [5] was 4900 nM; with HEK293 [6], 2200 nM.
Turning to `COC(=O)[C@@H]1CC(O)(O)[C@]2(O)O[C@@H]3[C@@H](OC)[C@H](n4cnc5c(N)ncnc54)O[C@@H]3C[C@H]2O1`, the outcome (in the data set with Streptomyces; in the data set with MCF7; in [4]) was inactive. The cell survival in the data set with HEK293 [1] stood at 45.1%. Further, the inhibition entry in data set [2] is “inactive”. The inhibition with HEK293 [3] stood at 96.2%. In addition, the concentration for half-maximal inhibition (IC50) in data set [5] is 2400 nM; with HEK293 [6], 13700 nM.
On to `C/C=C(\CO)C(=O)O[C@H]1[C@H](O)[C@@H](C(=O)OC)O[C@@H]2C[C@H]3O[C@@H](n4cnc5c(N)ncnc54)[C@H](OC)[C@H]3O[C@]21O`, for which the outcome (with Streptomyces; in the data set with MCF7; in data set [4]) was inactive. Further, the cell survival in the data set with HEK293 [1] amounted to 45.8%. Moreover, the inhibition result in data set [2] was “inactive”. In addition, the inhibition in the data set on HEK293 [3] is 80.9%. Moreover, the concentration for half-maximal inhibition (IC50) in data set [5] stood at 1800 nM; with HEK293 [6] it was 2700 nM.
For the compound `COC(=O)[C@H]1O[C@@H]2C[C@H]3O[C@@H](n4cnc5c(N)ncnc54)[C@H](OC)[C@H]3O[C@@]2(O)[C@@H](O)[C@@H]1O`, the result (with Streptomyces; with MCF7; in data set [4]) was inactive. In addition, in the data set on HEK293 [1], the cell survival turned out to be 95.6%. Moreover, the inhibition entry in data set [2] is “inactive”. The inhibition in the data set with HEK293 [3] was found to be 94.2%. Also, the half-maximal inhibitory concentration (IC50) in data set [5] was 2900 nM; in the data set with HEK293 [6], over 50000 nM.
Regarding `Cc1ccc(S(=O)(=O)/C=C/C#N)cc1`, the selectivity ratio in the data set with NF-kappaB is 2. Also, the IC50 is 2000 nM in data set [5] and 3800 nM in the data set with HEK293 [6].

Source of the values: ChEMBL document CHEMBL3108754, “Herbicidin congeners, undecose nucleosides from an organic extract of Streptomyces sp. L-9-10” (J Nat Prod, 2014).
